In ChEMBL document CHEMBL1141892, “Syntheses and properties of the major hydroxy metabolites in humans of blonanserin AD-5423, a novel antipsychotic agent” (Bioorg Med Chem Lett, 2005) one finds Ki data, which are given here for five compounds.

For assay [1], the target named is 5-hydroxytryptamine receptor 2A (Homo sapiens, UniProt P28223). Kind of assay: In vitro binding affinity against recombinant human 5-hydroxytryptamine 2A receptor […]. A digest of the protocol:
(§1)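 Affinities are Ki values (nM) at human D2L and human 5-HT2A receptors, reported as mean ± SEM of three independent experiments.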

Another assay concerns the target D(2) dopamine receptor (Homo sapiens, UniProt P14416). Kind of assay: In vitro binding affinity against recombinant human dopamine receptor D2L […]. A digest of the protocol: as §1

Sequence of D(2) dopamine receptor (P14416 whole entry): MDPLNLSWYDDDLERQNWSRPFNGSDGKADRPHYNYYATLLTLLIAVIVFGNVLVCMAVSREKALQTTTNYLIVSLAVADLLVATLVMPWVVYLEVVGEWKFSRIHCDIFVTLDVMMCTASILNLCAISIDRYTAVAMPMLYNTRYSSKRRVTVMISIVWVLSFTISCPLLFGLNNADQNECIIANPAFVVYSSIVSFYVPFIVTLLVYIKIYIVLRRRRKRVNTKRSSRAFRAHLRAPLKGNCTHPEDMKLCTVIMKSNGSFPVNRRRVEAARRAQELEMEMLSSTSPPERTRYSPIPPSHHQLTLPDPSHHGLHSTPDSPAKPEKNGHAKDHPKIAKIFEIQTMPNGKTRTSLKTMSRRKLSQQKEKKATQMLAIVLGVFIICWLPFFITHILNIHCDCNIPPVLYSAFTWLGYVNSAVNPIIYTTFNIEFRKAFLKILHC
Sequence of 5-hydroxytryptamine receptor 2A (P28223 whole entry): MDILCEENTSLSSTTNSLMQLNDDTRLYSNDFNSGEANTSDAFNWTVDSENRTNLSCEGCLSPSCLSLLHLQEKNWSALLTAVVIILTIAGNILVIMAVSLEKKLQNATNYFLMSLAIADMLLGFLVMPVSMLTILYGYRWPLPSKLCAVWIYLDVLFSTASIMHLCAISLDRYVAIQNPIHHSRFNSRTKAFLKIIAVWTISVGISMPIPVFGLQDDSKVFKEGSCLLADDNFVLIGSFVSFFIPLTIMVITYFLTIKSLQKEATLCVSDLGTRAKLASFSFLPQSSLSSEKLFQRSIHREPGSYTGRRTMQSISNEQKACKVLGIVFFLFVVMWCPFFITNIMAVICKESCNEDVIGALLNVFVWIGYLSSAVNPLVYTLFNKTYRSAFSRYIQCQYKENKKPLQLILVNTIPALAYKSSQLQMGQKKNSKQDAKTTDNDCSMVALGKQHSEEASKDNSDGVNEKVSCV

Turning to `CCN1CCN(c2cc(-c3ccc(F)cc3)c3c(n2)CCC[C@H](O)CC3)CC1`, the Ki in assay [1] was 0.0185 µM; on D(2) dopamine receptor, 0.0212 µM.

As to `CCN1CCN(c2cc(-c3ccc(F)cc3)c3c(n2)CC[C@@H](O)CCC3)CC1`, the Ki in assay [1] stood at 0.0179 µM; on D(2) dopamine receptor, 0.0119 µM.

Regarding `CCN1CCN(c2cc(-c3ccc(F)cc3)c3c(n2)CC[C@H](O)CCC3)CC1`, the Ki came to 0.00967 µM in assay [1] and 0.0036 µM on D(2) dopamine receptor.

Turning to `CCN1CCN(c2cc(-c3ccc(F)cc3)c3c(n2)CCCCCC3)CC1` [BLONANSERIN], the inhibition constant Ki in assay [1] is 0.00081 µM; on D(2) dopamine receptor it was 0.00014 µM.

As for `CCN1CCN(c2cc(-c3ccc(F)cc3)c3c(n2)CCC[C@@H](O)CC3)CC1`, the Ki came out at 0.0147 µM in assay [1] and 0.0062 µM on D(2) dopamine receptor.
